pIC50: −log10 of the molar value.
Experiments:
HeLa [1] = assay: Antiproliferative activity in human HeLa cells by sulforhodamine B assay; assay type: functional, cell-based
In short: (§1)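 Cells grown in D-MEM with 10% (v/v) FBS, 100 U/mL penicillin G and 100 μg/mL streptomycin, at 37 °C under 5% CO2 and 95% humidity. Cytotoxic and antiproliferative effects were measured by the sulforhodamine B method of Skehan et al. CC50 (cytotoxic) or IC50 (antiproliferative) is the concentration giving 50% growth reduction. Docetaxel was the positive control. Triplicate tests.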

HEK293 = assay: Antiproliferative activity in HEK293 cells by sulforhodamine B assay; assay type: cell-based; details: Homo sapiens; in short: as §1
HeLa [2] = assay: Cytotoxic activity in human HeLa cells by sulforhodamine B assay; assay type: functional
In short: (§2)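 Cell lines grown in D-MEM with 10% (v/v) FBS, 100 U/mL penicillin G and 100 μg/mL streptomycin at 37 °C, 5% CO2, 95% humidity. Cytotoxicity was measured by the Skehan method. CC50 was taken as the concentration that reduces cell growth by 50%. Docetaxel served as positive control, and each test was run in triplicate.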

HEp-2 [3] = assay: Antiproliferative activity in human Hep2 cells by sulforhodamine B assay; assay type: functional, cell-based; in short: as §1
[4] = Cytotoxic activity in African green monkey Vero cells by sulforhodamine B assay; assay type: cell-based; details: chlorocebus sabaeus; in short: as §1
DU-145 [5] = assay: Antiproliferative activity in human DU145 cells by sulforhodamine B assay; assay type: functional, cell-based; in short: as §1
SiHa [6] = assay: Cytotoxic activity in human SiHa cells by sulforhodamine B assay; assay type: functional; in short: as §2
[7] = Cytotoxic activity in HEK293 cells by sulforhodamine B assay; assay type: cell-based; details: human; in short: as §1
DU-145 [8] = assay: Cytotoxic activity in human DU145 cells by sulforhodamine B assay; assay type: functional; in short: as §2
MCF7 [9] = assay: Antiproliferative activity in human MCF7 cells by sulforhodamine B assay; assay type: functional, cell-based; in short: as §1
KB [10] = assay: Cytotoxic activity in human KB cells by sulforhodamine B assay; assay type: functional; in short: as §2
HEp-2 [11] = assay: Cytotoxic activity in human Hep2 cells by sulforhodamine B assay; assay type: functional; in short: as §2
MDA-MB-231 [12] = assay: Cytotoxic activity in human MDA-MB-231 cells by sulforhodamine B assay; assay type: functional; in short: as §2
MCF7 [13] = assay: Cytotoxic activity in human MCF7 cells by sulforhodamine B assay; assay type: functional; in short: as §2
KB [14] = assay: Antiproliferative activity in human KB cells by sulforhodamine B assay; assay type: functional, cell-based; in short: as §1
Vero = assay: Antiproliferative activity in African green monkey Vero cells by sulforhodamine B assay; assay type: cell-based; details: Chlorocebus sabaeus; in short: as §1
SiHa [15] = assay: Antiproliferative activity in human SiHa cells by sulforhodamine B assay; assay type: functional, cell-based; in short: as §1
MDA-MB-231 [16] = assay: Antiproliferative activity in human MDA-MB-231 cells by sulforhodamine B assay; assay type: functional, cell-based; in short: as §1
[17] = Selectivity index, ratio of cytotoxic CC50 for African green monkey Vero cells to cytotoxic CC50 for human MCF7 cells; assay type: toxicity; details: Vero cells versus MCF7 cells, read-out: Selectivity Index
In short: (§3)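 Selectivity index for harmfulness to normal cells: the normal-cell (Vero or HEK293) CC50 or IC50 over the cancer-cell value from the same assay type. Each value is from sulforhodamine B growth-reduction tests done in triplicate in D-MEM/10% FBS at 37 °C, 5% CO2.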

[18] = Selectivity index, ratio of cytotoxic CC50 for African green monkey Vero cells to cytotoxic CC50 for human KB cells; assay type: toxicity; details: Vero cells versus KB cells, read-out: Selectivity Index; in short: as §3
[19] = Selectivity index, ratio of antiproliferative IC50 for African green monkey Vero cells to antiproliferative IC50 for human SiHa cells; assay type: toxicity; details: Vero cells versus SiHa cells, read-out: Ratio IC50; in short: as §3
[20] = Selectivity index, ratio of cytotoxic CC50 for African green monkey Vero cells to cytotoxic CC50 for human Hep2 cells; assay type: toxicity; details: Vero cells versus Hep2 cells, read-out: Selectivity Index
[21] = Selectivity index, ratio of antiproliferative IC50 for African green monkey Vero cells to antiproliferative IC50 for human KB cells; assay type: toxicity; details: Vero cells versus KB cells, read-out: Ratio IC50; in short: as §3
[22] = Selectivity index, ratio of cytotoxic CC50 for African green monkey Vero cells to cytotoxic CC50 for human HeLa cells; assay type: toxicity; details: Vero cells versus HeLa cells, read-out: Selectivity Index; in short: as §3
[23] = Selectivity index, ratio of antiproliferative IC50 for African green monkey Vero cells to antiproliferative IC50 for human HeLa cells; assay type: toxicity; details: Vero cells versus HeLa cells, read-out: Ratio IC50; in short: as §3
[24] = Selectivity index, ratio of antiproliferative IC50 for African green monkey Vero cells to antiproliferative IC50 for human MCF7 cells; assay type: toxicity; details: Vero cells versus MCF7 cells, read-out: Ratio IC50; in short: as §3
[25] = Selectivity index, ratio of cytotoxic CC50 for African green monkey Vero cells to cytotoxic CC50 for human SiHa cells; assay type: toxicity; details: Vero cells versus SiHa cells, read-out: Selectivity Index; in short: as §3

Row | SMILES | pIC50 (HeLa [1]) | pIC50 (HEK293) | CC50 (HeLa [2]) | pIC50 (HEp-2 [3]) | CC50 [4] | pIC50 (DU-145 [5]) | CC50 (SiHa [6]) | CC50 [7] | CC50 (DU-145 [8]) | pIC50 (MCF7 [9]) | CC50 (KB [10]) | CC50 (HEp-2 [11]) | CC50 (MDA-MB-231 [12]) | CC50 (MCF7 [13]) | pIC50 (KB [14]) | pIC50 (Vero) | pIC50 (SiHa [15]) | pIC50 (MDA-MB-231 [16]) | also measured
1 | C=C(C=O)[C@@H]1CC[C@]2(C(=O)O)CC[C@]3(C)[C@H](CC[C@@H]4[C@@]5(C)CC[C@@H](O)[C@](C)(CO)[C@@H]5CC[C@]43C)[C@@H]12 | 3.97 | < 3.30 | 182 µM | < 3.30 | > 500 µM | 4.05 | 92.2 µM | > 500 µM | 52.6 µM | < 3.30 | > 500 µM | > 500 µM | 106 µM | > 500 µM | < 3.30 | < 3.30 | 3.90 | 3.91 | 
2 | C=C(C)[C@@H]1CC[C@]2(C(=O)O)CC[C@]3(C)[C@H](CC[C@@H]4[C@@]5(C)CC[C@H]6OC(C)(C)OC[C@]6(C)[C@@H]5CC[C@]43C)[C@@H]12 | < 3.30 | 3.18 | > 500 µM | < 3.30 | > 500 µM | < 3.30 | > 500 µM | 420 µM | > 500 µM | < 3.30 | 10.2 µM | 32.4 µM | > 500 µM | 84.6 µM | 4.79 | < 3.30 | 4.24 | < 3.30 | selectivity ratio [17]: 5; selectivity ratio [18]: 41; selectivity ratio [19]: 11.3; selectivity ratio [20]: 13; selectivity ratio [21]: 39.9
3 | C=C(C)[C@@H]1CC[C@]2(CO)CC[C@]3(C)[C@H](CC[C@@H]4[C@@]5(C)CC[C@H](O)C(C)(C)[C@@H]5CC[C@]43C)[C@@H]12 [BETULIN] | < 3.30 | < 3.30 | > 500 µM | < 3.30 | > 500 µM | 3.86 | > 500 µM | > 500 µM | 162 µM | < 3.30 | > 500 µM | > 500 µM | > 500 µM | > 500 µM | < 3.30 | < 3.30 | < 3.30 | < 3.30 | 
4 | C=C(C)[C@@H]1CC[C@]2(CO)CC[C@]3(C)[C@H](CC[C@@H]4[C@@]5(C)CCC(=O)C(C)(C)[C@@H]5CC[C@]43C)[C@@H]12 [BETULONE] | < 3.30 | < 3.30 | 136 µM | < 3.30 | > 500 µM | < 3.30 | 197 µM | > 500 µM | 102 µM | < 3.30 | > 500 µM | > 500 µM | 136 µM | > 500 µM | < 3.30 | < 3.30 | < 3.30 | < 3.30 | 
5 | C=C(C)[C@@H]1CC[C@]2(C(=O)O)CC[C@]3(C)[C@H](CC[C@@H]4[C@@]5(C)CCC(=O)C(C)(C)[C@@H]5CC[C@]43C)[C@@H]12 [BETUNOLIC ACID] | < 3.30 | < 3.30 | > 500 µM | < 3.30 | > 500 µM | < 3.30 | 117 µM | > 500 µM | 139 µM | < 3.30 | > 500 µM | > 500 µM | 60.9 µM | > 500 µM | < 3.30 | < 3.30 | < 3.30 | < 3.30 | 
6 | C=C(C)[C@@H]1CC[C@]2(C(=O)O)CC[C@]3(C)[C@H](CC[C@@H]4[C@@]5(C)CC[C@@H](O)C(C)(C)[C@@H]5CC[C@]43C)[C@@H]12 [EPIBETULINIC ACID] | 4.04 | < 3.30 | 118 µM | < 3.30 | 107 µM | < 3.30 | 113 µM | > 500 µM | > 500 µM | 4.04 | > 500 µM | > 500 µM | > 500 µM | 154 µM | < 3.30 | 3.93 | 3.93 | < 3.30 | selectivity ratio [22]: 0.9; selectivity ratio [17]: 0.7; selectivity ratio [19]: 1; selectivity ratio [23]: 1.3; selectivity ratio [24]: 1.2; selectivity ratio [25]: 0.9
7 | C=C(C)[C@@H]1CC[C@]2(C)CC[C@]3(C)[C@H](CC[C@@H]4[C@@]5(C)CCC(=O)C(C)(C)[C@@H]5CC[C@]43C)[C@@H]12 [LUPENONE] | < 3.30 | < 3.30 | > 500 µM | < 3.30 | > 500 µM | < 3.30 | > 500 µM | > 500 µM | > 500 µM | < 3.30 | > 500 µM | > 500 µM | > 500 µM | > 500 µM | < 3.30 | < 3.30 | < 3.30 | < 3.30 | 
8 | CC1(C)CC[C@]2(C(=O)O)CC[C@]3(C)C(=CC[C@@H]4[C@@]5(C)CC[C@H](O)C(C)(C)[C@@H]5CC[C@]43C)[C@@H]2C1 [OLEANOLIC_ACID] | 3.69 | < 3.30 | > 500 µM | < 3.30 | > 500 µM | 3.91 | 109 µM | > 500 µM | 65.6 µM | < 3.30 | > 500 µM | > 500 µM | 106 µM | > 500 µM | < 3.30 | < 3.30 | 3.96 | 3.87 | 
